Format in all cases: cell-based
Assay [1] deals with T1, Voltage-dependent T-type calcium channel subunit alpha-1G (Homo sapiens, UniProt O43497). As to the kind of experiment: Inhibition of T type calcium channel subunit alpha1G expressed in HEK293 cells assessed as effect on KCl-induced increase in intracellular calcium level at 10 uM by FDSS assay. The method in brief: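 HEK293 cells stably co-expressing α1G and Kir2.1 were plated at 40,000 cells/well and used the next day. Loaded 60 min at room temperature with 5 µM fluo3/AM plus 0.001% Pluronic F-127 in HEPES buffer (1.8 mM CaCl2, pH 7.4). Depolarized with 70 mM KCl in buffer containing 10 mM CaCl2; the rise in intracellular Ca2+ was read by fluorescence.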
For orientation: Calcium assays in cells follow changes in intracellular calcium, usually with a dye or a luminescent sensor.

The target of assay [2] is T1, Voltage-dependent T-type calcium channel subunit alpha-1G. As to the kind of experiment: Inhibition of T type calcium channel subunit alpha-1G expressed in HEK293 cells assessed as effect on T-type calcium currents by patch clamp method. The method in brief:
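Whole-cell patch clamp on HEK293 cells expressing α1G. Electrodes of 3-4 MΩ held internal solution (mM): 130 KCl, 11 EGTA, 5 Mg-ATP, 10 HEPES, pH 7.4. External solution (mM): 140 NaCl, 2 CaCl2, 10 HEPES, 10 glucose, pH 7.4. Currents evoked every 15 s by a 50 ms step from -100 to -30 mV. Read-out was peak current; IC50 from dose-response fits.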
In general terms: The patch-clamp technique gives a direct electrical read-out from membranes.

The target is the same in assay [3]. Put plainly: Inhibition of T type calcium channel subunit alpha-1G expressed in HEK293 cells assessed as effect on T-type calcium currents at 10 uM by patch clamp method.

A word on the inhibition: it is the relative decrease from the control value, in per cent. The IC50 is the midpoint of a concentration-inhibition curve.

T1 sequence (O43497 whole entry): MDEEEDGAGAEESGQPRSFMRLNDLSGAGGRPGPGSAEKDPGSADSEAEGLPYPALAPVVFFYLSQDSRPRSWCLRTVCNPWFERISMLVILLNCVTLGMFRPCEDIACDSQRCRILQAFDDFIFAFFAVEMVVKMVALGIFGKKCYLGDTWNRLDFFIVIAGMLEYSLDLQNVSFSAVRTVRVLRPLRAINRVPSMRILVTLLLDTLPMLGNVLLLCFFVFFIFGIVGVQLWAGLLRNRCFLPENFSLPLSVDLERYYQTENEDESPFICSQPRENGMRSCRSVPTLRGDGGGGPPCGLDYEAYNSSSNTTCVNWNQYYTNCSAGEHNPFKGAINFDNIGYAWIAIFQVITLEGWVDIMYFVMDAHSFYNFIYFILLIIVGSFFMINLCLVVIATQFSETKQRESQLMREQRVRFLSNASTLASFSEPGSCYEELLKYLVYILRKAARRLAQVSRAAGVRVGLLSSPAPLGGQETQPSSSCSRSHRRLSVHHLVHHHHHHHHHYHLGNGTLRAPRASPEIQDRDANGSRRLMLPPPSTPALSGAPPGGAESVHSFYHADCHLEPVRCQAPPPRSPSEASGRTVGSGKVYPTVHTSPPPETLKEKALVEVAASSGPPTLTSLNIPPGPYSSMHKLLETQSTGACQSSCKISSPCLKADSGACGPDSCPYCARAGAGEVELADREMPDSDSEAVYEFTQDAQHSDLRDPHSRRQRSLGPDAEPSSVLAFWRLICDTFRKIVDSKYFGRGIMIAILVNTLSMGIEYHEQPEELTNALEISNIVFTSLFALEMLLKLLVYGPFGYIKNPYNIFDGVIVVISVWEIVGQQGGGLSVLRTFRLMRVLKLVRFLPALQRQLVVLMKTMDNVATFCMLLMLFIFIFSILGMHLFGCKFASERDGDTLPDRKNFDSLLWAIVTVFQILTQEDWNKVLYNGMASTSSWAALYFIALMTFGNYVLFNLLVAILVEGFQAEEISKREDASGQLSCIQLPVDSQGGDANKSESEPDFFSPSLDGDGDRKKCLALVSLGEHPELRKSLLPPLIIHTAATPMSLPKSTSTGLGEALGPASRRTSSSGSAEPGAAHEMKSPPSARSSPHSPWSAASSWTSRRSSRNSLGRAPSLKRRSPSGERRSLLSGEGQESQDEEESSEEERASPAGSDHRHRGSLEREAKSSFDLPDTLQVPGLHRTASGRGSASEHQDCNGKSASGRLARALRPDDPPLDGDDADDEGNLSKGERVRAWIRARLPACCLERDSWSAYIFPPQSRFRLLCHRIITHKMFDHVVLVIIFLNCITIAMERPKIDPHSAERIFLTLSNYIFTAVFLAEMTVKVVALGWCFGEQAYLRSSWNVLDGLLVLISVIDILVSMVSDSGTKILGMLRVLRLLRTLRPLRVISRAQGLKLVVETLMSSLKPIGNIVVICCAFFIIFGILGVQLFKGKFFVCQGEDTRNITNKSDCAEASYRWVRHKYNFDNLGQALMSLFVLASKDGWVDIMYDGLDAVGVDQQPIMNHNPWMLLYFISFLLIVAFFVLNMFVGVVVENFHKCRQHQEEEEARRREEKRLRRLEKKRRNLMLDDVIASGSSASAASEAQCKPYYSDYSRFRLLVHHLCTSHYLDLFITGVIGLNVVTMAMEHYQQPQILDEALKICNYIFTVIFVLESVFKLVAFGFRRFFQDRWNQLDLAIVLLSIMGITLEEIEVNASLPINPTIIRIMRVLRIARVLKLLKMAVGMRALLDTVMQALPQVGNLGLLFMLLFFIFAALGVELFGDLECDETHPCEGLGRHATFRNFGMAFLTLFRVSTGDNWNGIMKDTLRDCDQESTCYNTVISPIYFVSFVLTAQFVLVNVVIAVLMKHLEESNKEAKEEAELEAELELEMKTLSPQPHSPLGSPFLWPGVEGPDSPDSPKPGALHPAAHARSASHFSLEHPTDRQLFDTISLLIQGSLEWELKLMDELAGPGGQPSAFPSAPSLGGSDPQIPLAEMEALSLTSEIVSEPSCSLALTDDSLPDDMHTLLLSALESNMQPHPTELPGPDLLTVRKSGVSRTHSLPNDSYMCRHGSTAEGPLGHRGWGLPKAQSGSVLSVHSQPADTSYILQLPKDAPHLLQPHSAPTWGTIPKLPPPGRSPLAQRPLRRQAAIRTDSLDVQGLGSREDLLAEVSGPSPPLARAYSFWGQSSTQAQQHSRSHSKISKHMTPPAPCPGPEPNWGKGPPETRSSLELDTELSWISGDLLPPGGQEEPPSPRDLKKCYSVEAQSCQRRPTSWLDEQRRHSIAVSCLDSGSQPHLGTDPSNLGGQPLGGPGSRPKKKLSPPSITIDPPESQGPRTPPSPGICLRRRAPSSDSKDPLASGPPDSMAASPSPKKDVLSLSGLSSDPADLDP

As to `O=C(CCN1CCN(Cc2c(F)cccc2Cl)CC1)Nc1ccc(F)cc1F`, the inhibition in assay [1] came to 29.7%.
Still for that read-out and setting: under `O=C(CN1CCN(C(=O)CCCCN2CCN(Cc3cccc(Cl)c3)CC2)CC1)Nc1ccccc1Cl` stands 40.9%; under `O=C(CN1CCN(C(=O)CCCCN2CCN(c3ccccc3)CC2)CC1)Nc1ccccc1Cl`, 25.2%; under `O=C(CCCN1CCN(c2ccccc2)CC1)Nc1cc(Cl)c(Cl)c(Cl)c1`, 38.3%.
On the same count and under the same terms, the value for `O=C(CCCN1CCN(c2ccccc2F)CC1)Nc1ccc(Cl)cc1Cl` was 27.4%.
On the same count and under the same terms, under `O=C(CCCN1CCN(c2ccccc2)CC1)Nc1ccc(F)cc1F` stands 36.8%.
Consider `O=C(CCCN1CCN(Cc2ccc(Cl)c(Cl)c2)CC1)Nc1ccc(Cl)cc1Cl`, for which the IC50 in assay [2] worked out at 750 nM. Also, the inhibition was found to be 47.6% in assay [1] and 94.4% in assay [3].
Turning to `O=C(CCCN1CCN(Cc2ccc(Cl)cc2)CC1)Nc1cc(Cl)c(Cl)c(Cl)c1`, in assay [1], the inhibition was determined as 27.5%.
Same read-out and setting: the value for `O=C(CCCN1CCN(c2ccccc2F)CC1)Nc1ccc(F)cc1F` was 32.2%; that for `O=C(CN1CCN(C(=O)CCCCN2CCN(Cc3ccccc3)CC2)CC1)Nc1ccccc1Cl` was 15.9%; that for `O=C(CCCN1CCN(Cc2c(F)cccc2Cl)CC1)Nc1cc(Cl)c(Cl)c(Cl)c1` was 35.1%.
Same read-out and setting: the value for `O=C(CCN1CCN(c2ccccc2Cl)CC1)Nc1ccc(F)cc1F` was 28.4%; that for `O=C(CCN1CCN(c2ccccc2F)CC1)Nc1ccc(F)cc1F` was 30.3%.
Turning to `O=C(CCCN1CCN(c2ccc(F)cc2)CC1)Nc1cc(Cl)c(Cl)c(Cl)c1`, the inhibition in assay [1] stood at 20.7%.
With `O=C(CCCN1CCN(c2ccccc2F)CC1)Nc1cc(Cl)c(Cl)c(Cl)c1`, the inhibition in assay [1] was 20.1%.
For `COc1cccc(N2CCN(CCCC(=O)Nc3ccc(Cl)cc3Cl)CC2)c1`, the IC50 in assay [2] is 3810 nM. The inhibition in assay [1] worked out at 44.2%; in assay [3], 80.3%.
Consider `N#Cc1ccccc1N1CCN(CCCCC(=O)N2CCN(CC(=O)Nc3ccccc3Cl)CC2)CC1`, for which the inhibition in assay [1] is 7.38%.
On to `O=C(CCN1CCN(Cc2ccccc2)CC1)Nc1ccc(F)cc1F`, for which, in assay [1], the inhibition was determined as 21.1%.
As for `O=C(CCCCN1CCN(Cc2cccc(Cl)c2)CC1)N1CCN(c2ccccc2F)CC1`, the half-maximal inhibitory concentration (IC50) in assay [2] was 2440 nM. Also, the results for the inhibition in assay [1] and in assay [3] were 48.8% and 87.1%, respectively.
In the case of `COc1cccc(N2CCN(CCC(=O)Nc3ccc(F)cc3F)CC2)c1`, the inhibition in assay [1] came out at 29.5%.
Consider `O=C(CCCN1CCN(Cc2c(F)cccc2Cl)CC1)Nc1ccc(Cl)cc1Cl`, for which the IC50 in assay [2] is 2400 nM. Besides, the values for the inhibition in assay [1] and in assay [3] were 49.6% and 89.6%, respectively.
On to `O=C(CCN1CCN(c2cccc(Cl)c2)CC1)Nc1ccc(F)cc1F`, for which the inhibition in assay [1] came to 26.4%.
Regarding `O=C(CCCN1CCN(c2ccc(F)cc2)CC1)Nc1ccc(F)cc1F`, in assay [1], the inhibition was determined as 38.1%.
`O=C(CCCN1CCN(c2ccc(F)cc2)CC1)Nc1ccc(Cl)cc1`: in assay [2], the IC50 stood at 3490 nM. The inhibition in assay [1] stood at 32.5%; in assay [3], 76.1%.
As for `O=C(CCCN1CCN(c2ccccc2Cl)CC1)Nc1cc(Cl)c(Cl)c(Cl)c1`, the inhibition in assay [1] worked out at 13.6%.
`O=C(CCCCN1CCN(c2cccc(Cl)c2)CC1)Nc1ccccc1Cl`: the IC50 in assay [2] came to 1910 nM. The inhibition in assay [1] came out at 54%; in assay [3], 93.2%.
As for `O=C(CCCN1CCN(Cc2cccc(Cl)c2)CC1)Nc1ccc(F)cc1F`, the inhibition in assay [1] was 30.2%.
On to `O=C(CCCN1CCN(c2ccccc2)CC1)Nc1ccc(Cl)cc1`, for which, in assay [2], the half-maximal inhibitory concentration (IC50) worked out at 4470 nM. Moreover, the inhibition in assay [1] was found to be 30.4%; in assay [3], 75.1%.
The like results for `O=C(CCCN1CCN(Cc2c(F)cccc2Cl)CC1)Nc1ccc(Cl)cc1` were, in that order, 3270 nM, 39.8% and 72.8%.
With `O=C(CCN1CCN(c2ccccc2)CC1)Nc1ccc(F)cc1F`, the inhibition in assay [1] stood at 33.2%.
For `COc1cccc(N2CCN(CCCC(=O)Nc3ccc(Cl)cc3)CC2)c1`, in assay [2], the IC50 amounted to 2780 nM. Besides, the inhibition in assay [1] was 40.6%; in assay [3], 84.1%.
For `COc1ccccc1N1CCN(CCCC(=O)Nc2ccc(Cl)cc2Cl)CC1`, in that order: 3340 nM, 42.7% and 79.1%.
For `O=C(CCCN1CCN(Cc2ccc(Cl)cc2)CC1)Nc1ccc(Cl)cc1Cl`, in that order: 280 nM, 61.3% and 91.1%.
For `O=C(CCCN1CCN(Cc2ccc(Cl)cc2)CC1)Nc1ccc(Cl)cc1`, in that order: 370 nM, 33.6% and 92.6%.
As to `O=C(CCCCN1CCN(Cc2ccc(Cl)cc2)CC1)N1CCN(c2ccccc2)CC1`, in assay [2], the 50% inhibitory concentration (IC50) was 3400 nM. In addition, the inhibition in assay [1] stood at 50.4%; in assay [3], 79.7%.
For `COc1ccccc1N1CCN(CCCC(=O)Nc2cc(Cl)c(Cl)c(Cl)c2)CC1`, the inhibition in assay [1] amounted to 33.7%.
As for `O=C(CCCN1CCN(c2cccc(Cl)c2)CC1)Nc1ccc(Cl)cc1Cl`, in assay [2], the half-maximal inhibitory concentration (IC50) amounted to 1010 nM. The inhibition in assay [1] amounted to 38.1%; in assay [3] it was 95.4%.
Turning to `CCN1CCN(CCCCC(=O)N2CCN(CC(=O)Nc3cccc(C)c3)CC2)CC1`, in assay [1], the inhibition was -1.36%.
With `O=C(CCCN1CCN(Cc2ccc3c(c2)OCO3)CC1)Nc1ccc(Cl)cc1`, the IC50 in assay [2] is 2730 nM. Moreover, the inhibition in assay [1] stood at 33.4%; in assay [3] it was 81.9%.
Regarding `O=C(CN1CCN(C(=O)CCCCN2CCN(Cc3ccc(Cl)cc3)CC2)CC1)Nc1ccccc1Cl`, in assay [1], the inhibition stood at 26.2%.
Same read-out and setting: under `COc1ccccc1N1CCN(CCC(=O)Nc2ccc(F)cc2F)CC1` stands 37.1%; under `O=C(CCN1CCN(Cc2ccc(Cl)c(Cl)c2)CC1)Nc1ccc(F)cc1F`, 34.6%; under `O=C(CCN1CCN(Cc2ccc(Cl)cc2)CC1)Nc1ccc(F)cc1F`, 33.2%.
Consider `O=C(CCCN1CCN(c2ccccc2F)CC1)Nc1ccc(Cl)cc1`, for which, in assay [2], the 50% inhibitory concentration (IC50) came out at 3630 nM. The values for the inhibition in assay [1] and in assay [3] were 36.1% and 79.2%, respectively.
As for `O=C(CCCN1CCN(c2cccc(Cl)c2)CC1)Nc1ccc(F)cc1F`, the inhibition in assay [1] amounted to 51%.
As to `O=C(CCCN1CCN(Cc2ccccc2)CC1)Nc1cc(Cl)c(Cl)c(Cl)c1`, the inhibition in assay [1] is 49.4%.
As to `O=C(CCCN1CCN(Cc2ccccc2)CC1)Nc1ccc(Cl)cc1Cl`, the IC50 in assay [2] was determined as 3140 nM. The figures for the inhibition in assay [1] and in assay [3] were 44.9% and 79.3%, respectively.
As to `O=C(CCN1CCN(c2ccc(F)cc2)CC1)Nc1ccc(F)cc1F`, the inhibition in assay [1] worked out at 29.7%.
The same measure, in the same setting: the value for `O=C(CCCN1CCN(Cc2c(F)cccc2Cl)CC1)Nc1ccc(F)cc1F` was 38.9%; that for `O=C(CCCN1CCN(c2ccccc2Cl)CC1)Nc1ccc(F)cc1F` was 42%.
Consider `O=C(CCCN1CCN(Cc2cccc(Cl)c2)CC1)Nc1ccc(Cl)cc1`, for which the half-inhibitory concentration (IC50) in assay [2] stood at 1800 nM. Besides, the inhibition in assay [1] was determined as 38.3%; in assay [3], 92.4%.
Consider `O=C(CCCN1CCN(c2cccc(Cl)c2)CC1)Nc1cc(Cl)c(Cl)c(Cl)c1`, for which, in assay [1], the inhibition worked out at 16.8%.
The same measure, in the same setting: the value for `COc1ccccc1N1CCN(CCCC(=O)Nc2ccc(F)cc2F)CC1` was 33%; that for `O=C(CCCN1CCN(Cc2ccccc2)CC1)Nc1ccc(F)cc1F` was 23.2%; that for `O=C(CCCN1CCN(Cc2cccc(Cl)c2)CC1)Nc1cc(Cl)c(Cl)c(Cl)c1` was 37%.
For the molecule `O=C(CCCCN1CCN(Cc2ccc(Cl)cc2)CC1)N1CCN(c2ccccc2F)CC1`, the IC50 in assay [2] was 1810 nM. Besides, the inhibition in assay [1] was determined as 48.3%; in assay [3], 89.7%.
Consider `O=C(CN1CCN(C(=O)CCCCN2CCN(c3ccccc3F)CC2)CC1)Nc1ccccc1Cl`, for which the inhibition in assay [1] came out at 22.1%.
Take `O=C(CN1CCN(C(=O)CCCCN2CCN(c3ccc(F)cc3)CC2)CC1)Nc1ccccc1Cl`: the inhibition in assay [1] was found to be 34.9%.
With `COc1ccccc1N1CCN(CCCC(=O)Nc2ccc(Cl)cc2)CC1`, the IC50 in assay [2] was 2610 nM. Further, the inhibition came out at 51.8% in assay [1] and 84.3% in assay [3].
Consider `O=C(CCCN1CCN(c2ccccc2Cl)CC1)Nc1ccc(Cl)cc1`, for which, in assay [2], the half-inhibitory concentration (IC50) stood at 6010 nM. Also, the inhibition in assay [1] came out at 37.3%; in assay [3], 60.5%.
Consider `O=C(CCCN1CCN(Cc2ccc3c(c2)OCO3)CC1)Nc1ccc(Cl)cc1Cl`, for which the concentration for half-maximal inhibition (IC50) in assay [2] worked out at 1670 nM. In addition, the inhibition came out at 49.8% in assay [1] and 88.1% in assay [3].
`O=C(CCCN1CCN(Cc2ccc(Cl)c(Cl)c2)CC1)Nc1ccc(F)cc1F`: the inhibition in assay [1] is 59.9%.
As to `O=C(CCCCN1CCN(Cc2ccc(Cl)c(Cl)c2)CC1)Nc1ccccc1Cl`, in assay [2], the half-maximal inhibitory concentration (IC50) is 1010 nM. In addition, the values for the inhibition in assay [1] and in assay [3] were 55.9% and 91%, respectively.
As to `COc1cccc(N2CCN(CCCCC(=O)N3CCN(CC(=O)Nc4ccccc4Cl)CC3)CC2)c1`, the inhibition in assay [1] turned out to be 26.1%.
Take `O=C(CCN1CCN(Cc2cccc(Cl)c2)CC1)Nc1ccc(F)cc1F`: the inhibition in assay [1] was determined as 34.7%.
On to `COc1cccc(N2CCN(CCCC(=O)Nc3cc(Cl)c(Cl)c(Cl)c3)CC2)c1`, for which the inhibition in assay [1] was determined as 21.6%.
Consider `O=C(CCCN1CCN(Cc2ccc(Cl)cc2)CC1)Nc1ccc(F)cc1F`, for which the inhibition in assay [1] worked out at 48%.
Still for that read-out and setting: under `COc1cccc(N2CCN(CCCC(=O)Nc3ccc(F)cc3F)CC2)c1` stands 40.6%.
